According to PubChem BioAssay:
Active and inactive are the calls of the source.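 Rule for the calls: active = current rise at least 3 SD above the untreated control mean in each of two repeat wells; inactive = the rest.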

Each compound was assayed against Potassium voltage-gated channel subfamily KQT member 1 (Homo sapiens) (UniProt P51787) (assay: KCNQ1 channel current potentiators, confirmation, orthogonal assay for KCNQ1 potentiator project, IonWorks patch clamp, KCNQ1-CHO cells (AID 493184)). Conditions: automated patch clamp current, at 10 µM.
Outline: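 Test system: KCNQ1-expressing CHO cells. Medium: pH 7.4 external bath. Probe or stimulus: voltage step from -90 mV holding to +40 mV, 2,000 ms. Compound: 10 µM final, single point. Detection: automated perforated-patch electrophysiology. Read-out: percent current increase versus pre-compound level. Repeats: two replicates.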

Sequence of Potassium voltage-gated channel subfamily KQT member 1 (Homo sapiens) (P51787 whole entry, looked up): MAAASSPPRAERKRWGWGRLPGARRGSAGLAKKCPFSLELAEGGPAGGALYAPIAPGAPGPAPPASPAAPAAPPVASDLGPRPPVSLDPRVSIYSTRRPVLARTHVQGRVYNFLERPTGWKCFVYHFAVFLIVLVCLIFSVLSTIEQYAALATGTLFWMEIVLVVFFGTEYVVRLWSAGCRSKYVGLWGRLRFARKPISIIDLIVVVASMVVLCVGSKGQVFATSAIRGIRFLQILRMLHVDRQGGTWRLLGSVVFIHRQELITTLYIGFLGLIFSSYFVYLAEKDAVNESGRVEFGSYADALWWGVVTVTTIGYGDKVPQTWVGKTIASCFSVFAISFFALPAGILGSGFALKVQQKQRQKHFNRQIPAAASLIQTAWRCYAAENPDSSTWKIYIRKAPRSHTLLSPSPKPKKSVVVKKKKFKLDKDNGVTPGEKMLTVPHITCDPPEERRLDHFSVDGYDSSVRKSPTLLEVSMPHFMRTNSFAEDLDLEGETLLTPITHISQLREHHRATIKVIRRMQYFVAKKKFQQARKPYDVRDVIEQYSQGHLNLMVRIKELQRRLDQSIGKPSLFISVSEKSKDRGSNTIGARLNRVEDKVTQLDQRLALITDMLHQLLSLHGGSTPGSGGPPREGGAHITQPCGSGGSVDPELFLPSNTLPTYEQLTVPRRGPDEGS

outcome, inactive:
CN1C=CC=C/C1=C1\SC(=S)N(Cc2ccccc2)C1=O
CCOc1ccc(NC(=O)CN(C)C(=O)C2CCN(c3ncnc4sc(C)c(C)c34)CC2)cc1OCC
CC1=NN(C(=O)c2csc(C)c2C)C(O)(C(F)(F)F)C1 (stereo not given)
COc1ccc(C(=O)O/N=C(\N)Cc2ccc(Cl)cc2Cl)cc1OC
O=C(NCC1CCCO1)c1ccccc1OCc1ccc(F)cc1 (stereo not given)
Cc1ccc(S(=O)(=O)N(C)c2nc3ccccc3[nH]c2=S)cc1
CC1=CC(=O)C=C(C)C1=NOS(=O)(=O)c1ccccc1
CCOc1ccccc1NC(=O)C(=O)CC(=O)c1cccc(OC)c1
O=C(CN(Cc1ccccc1Cl)C(=O)c1csnn1)NC1CCCC1
Oc1c(N=NC(=S)Nc2ccccc2F)c2ccccc2n1Cc1ccccc1
Fc1ccc(NC(=S)N/N=C/c2ccc(F)c(F)c2)c(F)c1
CCC1(c2ccc(Cl)cc2)NC(=S)N(c2ccc(C)c(C)c2)N1 (stereo not given)
O=C(Nc1nnc(-c2ccco2)o1)c1cccc(Cl)c1
O=C(NC(=S)Nc1ccccc1F)c1ccc(Br)o1
COc1cccc(OCC(=O)NNC(=O)C(=O)Nc2ccc(OC)cc2OC)c1
COCCCn1c(=S)[nH]c2c(sc3ccccc32)c1=O
CN(C)c1ccc(C(=O)Nc2nnc(C3=COCCO3)o2)cc1
CCSc1nnc(NC(=O)[C@H](C)NC(=O)c2ccccc2Cl)s1
O=C(N/N=C/c1cccnc1)c1ccco1
O=C(c1ccccc1)N1CCC(CC2CC(c3ccc(Cl)cc3)=NO2)(C(=O)NCC2CCCCC2)CC1 (stereo not given)
O=c1c2ccccc2[nH]c(=S)n1CCC1=CCCCC1
Cc1ccc(-c2nc(N)s[n+]2-c2ccccc2)cc1
CCn1c(O)c(N=NC2=NC(=O)CS2)c2ccccc21
Cc1ccccc1-n1c(C)cc(/C=N/NC(=O)c2ccncc2)c1C
COc1cc(CNCCN2CCOCC2)ccc1OCc1ccc(Cl)cc1Cl
CN(C(=S)NC(=O)c1ccccc1)C1CCCCC1
CCc1ccc2[nH]c(O)c(N=Nc3nc(-c4ccccc4)cs3)c2c1
O=C(NC(=S)N1CCN(C/C=C/c2ccccc2)CC1)c1c(F)cccc1F
O=C(COC(=O)C12CC3CC(CC(C3)C1)C2)NCCCc1ccccc1
Cc1ccc(SCC2(O)CCN(S(=O)(=O)c3ccc(Cl)cc3)CC2)cc1
O=C(NC(=S)N1CCCc2ccccc21)c1ccc([N+](=O)[O-])cc1
Cc1ccc(-c2nc3ccccc3o2)cc1NC(=S)NC(=O)c1cc2ccccc2o1
O=C(CSc1nnc(SCc2cccc3ccccc23)s1)c1ccc2c(c1)OCO2
COCCn1c(=S)[nH]c2sc3c(c2c1=O)CCCC3
O=C(CC1C(=O)NCCN1Cc1cccc(F)c1)NCCCN1CCCC1=O (stereo not given)
O=C(NC(=S)Nc1cccc(Cl)c1N1CCCCC1)c1ccco1
CCCc1cc(=O)n2[nH]cc(-c3ccc(Cl)cc3)c2n1
Oc1oc(-c2cccc3ccccc23)nc1/C=N/c1nccs1
O=c1c2ccccc2nc(-c2cccc(Cl)c2)n1O
CCCCN1CNC(=S)N(c2ccccc2OCC)C1
